About 25 (1%) of roughly 2,300 compounds were called active. The sample holds actives, similar compounds and a random draw of the others, so the mix is not that of the screen.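 The calls were made as follows: active = mean inhibition over three replicate wells above the hit threshold derived in the earlier primary screen (cut at about 45% in these data); inactive = the rest.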
These compounds were tested on Hepatitis C virus core protein (core106 dimerization) (assay: inhibitors of HCV core protein dimerization, confirmation, biochemical, TR-FRET, triplicate (AID 2152;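 also: 0% = DMSO wells and 100% = unlabelled core106 competitor control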)). Conditions: TR-FRET GST-/Flag-core106 dimerization, HTRF; at 5 µM; hits give high values.
Summary of the method: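 Test system – GST- and Flag-tagged HCV core106 peptides, dimerization via antibody TR-FRET · Amount – 17 nM Flag- plus 13.5 nM GST-core106 · Schedule – 4 h incubation, 22.5 °C · Compound dosing – one 5 µM dose, 0.5% DMSO · Detection – TR-FRET, 340 nm excitation, 671/617 nm emission · Reagent – Eu(K)-anti-GST plus XL665-anti-FLAG antibodies · Read-out basis – percent inhibition from emission ratio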

SMILES	inhibition
Cc1cccc(N(C)S(=O)(=O)c2ccc3c(c2)C(C)(C)C(=O)N3C)c1	4.84% (inactive)
CCOc1cc(/C=N\NC(=O)c2ccc(NC(=O)C(C)(C)C)cc2)ccc1OC(=O)c1cccc(C)c1	-6.21% (inactive)
COc1ccc(C2=NN(C(=O)CSc3nc(=O)n4cccc(C)c4n3)C(c3ccc(C)cc3)C2)cc1 (centres undefined)	21.8% (inactive)
COC(=O)c1ccc(Nc2cc(C)nc(-c3ccccc3O)n2)cc1	6.69% (inactive)
CCOc1ccc(C2C(C#N)=C(N)SC(N)=C2C#N)cc1OCC	31.4% (inactive)
CCCCN(C(=O)c1cc(-c2ccco2)nc2ccccc12)c1c(N)n(CCCC)c(=O)[nH]c1=O	-1.63% (inactive)
CC(C)C(C)(C#N)NC(=O)CSc1nc2scc(-c3ccco3)c2c(=O)n1-c1ccccc1 (centres undefined)	-0.21% (inactive)
O=C1C(Cc2ccccc2)S/C(=N/N=C/c2ccco2)N1c1ccccc1 (centres undefined)	-8.03% (inactive)
COc1ccc(N2CCN(C(=O)c3ccc4c(c3)NC(=O)C(CSCc3ccc(C)cc3)N4)CC2)cc1 (centres undefined)	27% (inactive)
COc1ccccc1Nc1ncc(-c2cccs2)s1	-8.18% (inactive)
O=C(COC(=O)/C=C/c1ccc(Br)o1)Nc1ccc2[nH]c(=O)[nH]c2c1	24.5% (inactive)
CC(=O)c1ccc(NC(=O)/C(=C\c2ccccc2)NC(=O)/C=C/c2ccccc2)cc1	-3.84% (inactive)
O=C(NCc1ccco1)C1Cc2ccccc2CN1S(=O)(=O)c1ccccc1F (centres undefined)	18.4% (inactive)
CSc1nc(SCC(=O)NCc2ccco2)c2c3c(sc2n1)CN(C)CC3	20.1% (inactive)
O=C(Nc1ccc(NC(=S)NC(=O)C(c2ccccc2)c2ccccc2)cc1)c1ccccc1	5.69% (inactive)
Cc1ccc(NC(=O)c2cc(-c3ccc(C)o3)nc3ccccc23)cc1	-0.19% (inactive)
COc1cccc2cc(/C(C)=N/Nc3nc(-c4cc(C)ccc4C)cs3)c(=O)oc12	16.7% (inactive)
COC(=O)c1ccc(Oc2coc3cc(OCc4cnn(-c5ccccc5)c4)ccc3c2=O)cc1	-4.6% (inactive)
CCOc1cc(/C=C2\C(=O)N(c3nc(-c4ccc(Br)cc4)cs3)N=C2c2ccccc2)ccc1O	58.1% (active)
Cc1ccc2c(c1C)NC(C(=O)O)C1CC=CC21 (centres undefined)	17.4% (inactive)
O=C(NNC(=O)c1cccc(-n2cccc2)c1)c1ccc(F)cc1	9.23% (inactive)
O=C1C2C3C=CC(C4CC34)C2C(=O)N1/N=C/c1ccc(-c2ccc(Cl)cc2[N+](=O)[O-])o1 (centres undefined)	-5.46% (inactive)
COc1ccccc1C(CCN(Cc1cccs1)C(C)=O)c1ccco1 (centres undefined)	-3.29% (inactive)
CC(=O)NS(=O)(=O)c1ccc(NC(=O)c2cc(-c3ccc(C)c(C)c3)nc3ccccc23)cc1	5.8% (inactive)
O=C(NCc1cccnc1)c1ccc(COc2cccc3ccccc23)o1	4.61% (inactive)
CC1(OC(=O)CCc2ccccc2)C(=O)C=C2C=C(c3ccc(C#N)cc3)N(c3ccccc3)C=C2C1=O (centres undefined)	1.14% (inactive)
COc1ccc(OC)c(-c2csc(NC(=O)CSc3ccc([N+](=O)[O-])cc3)n2)c1	-0.57% (inactive)

SMILES	inhibition
CCN(CC)c1cc2nc(C)n(Cc3ccccc3)c(=O)c2cc1NC(=O)C1CC1	3.07% (inactive)
O=C(O)C1Nc2c(O)cccc2C2C=CCC12 (centres undefined)	53.8% (active)
COc1ccccc1NC(=O)c1ccc(SCC(=O)NCc2ccccc2Cl)c([N+](=O)[O-])c1	-1.75% (inactive)
COc1ccc(NC(=O)NNC(=O)COc2ccc3cc(Br)ccc3c2)c(OC)c1	0.29% (inactive)
CC(C)[C@H](NS(=O)(=O)c1ccccc1)C(=O)OCC(=O)N1N=C(c2ccc(Cl)cc2)CC1c1ccco1 (some centres undefined)	-2.37% (inactive)
CC(C)(C)C(=O)COC(=O)c1c2c(nc3ccccc13)CCC2	-3.89% (inactive)
NC(=O)c1ccsc1NC(=O)COC(=O)/C=C/c1ccc([N+](=O)[O-])cc1	7.73% (inactive)
O=C(Cn1cnc2sc(-c3ccccc3)cc2c1=O)NCc1ccco1	3.55% (inactive)
CN(CC(=O)Nc1c(Cl)cccc1Cl)C(=O)c1cccc(-n2cccc2)c1	2.1% (inactive)
Cc1cc([N+](=O)[O-])cc2c1NC(c1ccccn1)C1CC=CC21 (centres undefined)	8.17% (inactive)
CCCCn1c(SCC(=O)Nc2cc(C)on2)nc2ccccc2c1=O	54.9% (active)
COc1ccccc1N1CCN(C(=O)c2ccc3c(c2)NC(=O)C(CSCc2ccccc2C)N3)CC1 (centres undefined)	25.3% (inactive)
CCOC(=O)c1nn(-c2ccccc2C)c2nc(-c3ccc(Cl)cc3)c(C#N)c(=O)n12	3.54% (inactive)
O=C(COC(=O)c1cccc(S(=O)(=O)N2CCc3ccccc3C2)c1)NCc1ccco1	2.63% (inactive)
Cc1ccc(C)c(N2CCN(C(=O)CSc3ccsc3[N+](=O)[O-])CC2)c1	12.5% (inactive)
C=CCn1c(C)cc(C2=NNC(=Nc3ccc(C)cc3)SC2)c1C	-4.54% (inactive)
CSc1nc(N(C)CCO)c2sc3nc(-c4ccco4)c4c(c3c2n1)CCC4	-23.5% (inactive)
Cc1ccc(NC(=O)Nc2nnc(Cc3ccc([N+](=O)[O-])cc3)s2)cc1	6.61% (inactive)
O=C(O)CCC(=O)N1N=C(c2cccs2)CC1c1cn(-c2ccccc2)nc1-c1ccccc1 (centres undefined)	7.42% (inactive)
Cc1ccc(Cn2c(SCC(=O)Nc3cc(C)on3)nc3ccccc3c2=O)cc1	9.61% (inactive)
O=C(Nc1ccc(N2CCCC2)c(Cl)c1)c1cccc(-c2cc3ccccc3oc2=O)c1	-5.08% (inactive)
COc1ccc2c(c1)[nH]c(=O)c1sc3ccccc3c12	-0.73% (inactive)
C=CCOc1ccc(-c2nc3c(c(=O)[nH]c(=O)n3Cc3ccccc3)n2CCCOC)cc1	3% (inactive)
CN(Cc1ccccc1)C(=O)C1CCN(S(=O)(=O)c2ccc3nc4c(c(C(=O)O)c3c2)CCCC4)CC1	3.04% (inactive)
O=C(Nc1ccc(Cl)c([N+](=O)[O-])c1)c1cnccn1	6.55% (inactive)
N#Cc1c(-c2ccco2)cc(-c2ccccn2)nc1N	3.09% (inactive)
COc1ccc2c(c1[N+](=O)[O-])CCC/C2=N/OC(=O)c1ccccc1SC	-1.21% (inactive)

SMILES	inhibition
C=CCn1c(C)cc(C(=O)COC(=O)c2ccc3c(c2)NC(=O)CS3)c1C	-0.86% (inactive)
O=C(COC(=O)c1ccccc1Oc1ccccc1)NCc1ccco1	-1.91% (inactive)
Cc1ccc2nc(/C(C#N)=C\c3ccc(Oc4ccc(C(F)(F)F)cc4[N+](=O)[O-])cc3)[nH]c2c1	-6.22% (inactive)
COc1ccc(-c2cc(OC(=O)c3ccc(F)cc3)c3c(C)oc(C)c3c(=O)c2)cc1	0.02% (inactive)
Cc1ccc(O)c(N=CC2=C(O)c3ccccc3C2=O)c1	7.52% (inactive)
O=C1CCCC2=C1C(c1cn(-c3ccccc3)nc1-c1cccs1)c1c([nH]c(=O)[nH]c1=O)N2 (centres undefined)	0.06% (inactive)
CCN1C=C(Cc2cccs2)C2=C(C1)C(c1cccs1)C(C#N)=C(N)O2 (centres undefined)	-3.27% (inactive)
C=C(NC(=O)C(=C)NC(=O)c1csc(C2=NC3c4csc(n4)C4NC(=O)c5csc(n5)C([C@@](C)(O)C(C)O)NC(=O)C5CSC(=N5)/C(=C\C)NC(=O)C(C(C)O)NC(=O)c5csc(n5)[C@]3(CC2)NC(=O)C(C)NC(=O)C(=C)NC(=O)C(C)NC(=O)C(C(C)CC)NC2C=Cc3c(C(C)O)cc(nc3C2O)C(=O)OC4C)n1)C(N)=O (some centres undefined)	47.5% (active)
CC(=O)Nc1ccc(NC(=O)c2ccc(COc3ccccc3)cc2)cc1	-12.8% (inactive)
Cc1cc(C(=O)OCC(=O)c2cccc([N+](=O)[O-])c2)c2cccc(C)c2n1	13.6% (inactive)
CCc1ccc(-c2csc(NC(=O)C3=NN(c4ccccc4)C(=O)CC3)n2)cc1	-3.1% (inactive)
CCN(CC(=O)Nc1ccc(OC)cc1)C(=O)Cc1cccs1	6.25% (inactive)
CCOC(=O)c1ccc(NC(=O)COc2ccc(-n3cnnn3)cc2)cc1	3.21% (inactive)
COc1ccccc1/C=C/C=c1\sc2nc(=O)c(Cc3ccccc3)nn2c1=O	46.4% (active)
Cc1oc(-c2ccc(F)cc2)cc1-c1nn2c(-c3ccoc3C)nnc2s1	20.6% (inactive)
O=C(NCCN1C(=O)S/C(=C\c2ccc(Cl)c(Cl)c2)C1=O)c1ccc2c(c1)C(=O)N(Cc1ccncc1)C2=O	6.43% (inactive)
COc1ccc(C2CC(c3ccccc3)=NN2c2ccc(/C=N/NC(=O)c3ccncc3)cc2)cc1 (centres undefined)	-1.14% (inactive)
COc1ccccc1CCNC(=O)c1cc(-c2ccccn2)nc2ccc(Br)cc12	-9.45% (inactive)
CC(C)(C)c1nnc2sc(SC/C(O)=C(\C#N)c3nc4ccccc4[nH]3)nn2c1=O	0.37% (inactive)
COc1cccc2c1NC(C(=O)O)C1CC=CC21 (centres undefined)	8.1% (inactive)
CCn1cc([N+](=O)[O-])c(C(=O)N2N=C(c3cccc4ccccc34)CC2c2ccccc2O)n1 (centres undefined)	7.15% (inactive)
Cc1ccc(N2C(=O)N3[C@H](c4ccc(F)cc4)[C@@H]4C(=O)N(C5CCCCC5)C(=O)[C@@H]4[C@]3(Cc3ccccc3)C2=O)cc1	-1.83% (inactive)
COc1ccc(C2=NN(c3nc(-c4ccccc4)c(CC(=O)O)s3)C(c3ccco3)C2)cc1 (centres undefined)	51.3% (active)
CCOc1ccccc1C1C(C#N)=C(N)SC(N)=C1C#N	1.92% (inactive)
O=C(CN1CCN(c2ccc(F)cc2)CC1)NC(=O)NCc1ccco1	-6.85% (inactive)

Source: PubChem BioAssay AID2152 (The Scripps Research Institute Molecular Screening Center, 2009)
